Reference: PMC10692386 (Acta Pharmaceutica Sinica. B, 2023)
≈ marks a conversion by molar mass, not a printed value.

Assays:
HIV-1 mutant E138K = assay: Anti-HIV-1 efficacy against mutant E138K in MT-4 cells; assay type: cell-based; conditions: Human immunodeficiency virus 1, MT4, read-out: EC50 E138K
Outline: (§1)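 MT-4 cells were infected with HIV-1 RT mutant strains. EC50 was the concentration giving 50% protection against viral cytopathicity, averaged from at least three independent experiments. Cytotoxicity in mock-infected cultures was read by MTT.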

HIV-1 mutant L100I = assay: Anti-HIV-1 efficacy against mutant L100I in MT-4 cells; assay type: cell-based; conditions: Human immunodeficiency virus 1, MT4, read-out: EC50 L100I
Outline: as §1

Aqueous solubility = assay type: physicochemical
[1] = Cytotoxicity in mock-infected MT-4 cell cultures; assay type: cell-based; conditions: human, mock-infected MT-4 cells
HIV-1 mutant K103N = assay: Anti-HIV-1 efficacy against mutant K103N in MT-4 cells; assay type: cell-based; conditions: Human immunodeficiency virus 1, MT4, read-out: EC50 K103N
Outline: as §1

Acute toxicity assay = assay type: in vivo, ICR mice; conditions: single intragastric administration of 1.2 g/kg
Outline: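 ICR mice, 24–28 g, aged 5–6 weeks (4 male, 4 female), were randomised into 4 groups. Test compound was given as a single intragastric dose. Body weight, behaviour and coat colour were followed for 14 days. Mice were then euthanised, and kidney, lung, spleen, liver, heart and brain were HE-stained for histology.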

[2] = PK study in Sprague-Dawley rats; assay type: in vivo; conditions: rat, plasma
Outline: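 Six SD rats, 180–220 g, were fasted 12 h and randomised into an intravenous arm (1 mg/kg) and an intragastric arm. Blood was drawn from pre-dose to 720 min into heparin, and plasma was stored at −80 °C. Plasma was precipitated with acetonitrile, dried under nitrogen, reconstituted and assayed by HPLC-MS/MS. PK parameters and bioavailability came from concentration–time data.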

[3] = system: HIV-1 mutant K103N + Y181C; assay: Anti-HIV-1 efficacy against mutant K103N + Y181C in MT-4 cells; assay type: cell-based; conditions: Human immunodeficiency virus 1, MT4, read-out: EC50 K103N + Y181C
Outline: as §1

WT HIV-1 RT = WT HIV-1 RT (Human immunodeficiency virus type 1 group M subtype B, UniProt P03366); assay: Inhibition of WT HIV-1 RT; assay type: biochemical
CYP2C19 = CYP2C19 (Homo sapiens, UniProt P33261); assay: biochemical
CYP2C19, sequence (P33261 whole entry): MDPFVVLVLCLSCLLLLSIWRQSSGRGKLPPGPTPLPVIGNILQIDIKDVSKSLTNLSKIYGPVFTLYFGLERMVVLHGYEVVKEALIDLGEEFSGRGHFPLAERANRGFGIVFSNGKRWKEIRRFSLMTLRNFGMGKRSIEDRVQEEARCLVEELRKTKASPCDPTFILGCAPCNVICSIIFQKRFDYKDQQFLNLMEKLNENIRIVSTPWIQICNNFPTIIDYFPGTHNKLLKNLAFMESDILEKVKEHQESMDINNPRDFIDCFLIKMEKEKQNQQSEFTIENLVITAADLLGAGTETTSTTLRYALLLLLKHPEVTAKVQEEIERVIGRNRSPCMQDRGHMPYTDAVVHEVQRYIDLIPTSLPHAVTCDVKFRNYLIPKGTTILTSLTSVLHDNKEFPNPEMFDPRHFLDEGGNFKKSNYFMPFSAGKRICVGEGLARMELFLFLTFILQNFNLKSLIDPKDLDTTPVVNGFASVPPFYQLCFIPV

CYP2D6 = CYP2D6 (Homo sapiens, UniProt P10635); assay: Cytochrome P450 inhibition assay, CYP2D6; assay type: in vitro ADME
CYP2D6, sequence (P10635 whole entry): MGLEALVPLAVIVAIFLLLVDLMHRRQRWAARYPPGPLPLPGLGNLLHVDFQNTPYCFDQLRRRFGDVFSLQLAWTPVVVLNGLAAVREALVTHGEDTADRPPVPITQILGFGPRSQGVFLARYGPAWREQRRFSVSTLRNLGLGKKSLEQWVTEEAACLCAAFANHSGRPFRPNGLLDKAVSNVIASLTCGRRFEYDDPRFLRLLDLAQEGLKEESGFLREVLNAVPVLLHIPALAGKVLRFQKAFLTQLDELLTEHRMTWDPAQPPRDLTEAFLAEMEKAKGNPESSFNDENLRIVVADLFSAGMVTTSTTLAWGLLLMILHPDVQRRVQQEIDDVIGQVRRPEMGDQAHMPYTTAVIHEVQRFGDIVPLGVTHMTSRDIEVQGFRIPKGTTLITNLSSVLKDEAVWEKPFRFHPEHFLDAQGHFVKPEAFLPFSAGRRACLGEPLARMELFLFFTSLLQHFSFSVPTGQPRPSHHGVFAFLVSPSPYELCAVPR

HIV-1 mutant Y181C = assay: Anti-HIV-1 efficacy against mutant Y181C in MT-4 cells; assay type: cell-based; conditions: Human immunodeficiency virus 1, MT4, read-out: EC50 Y181C
Outline: as §1

CYP2C9 = CYP2C9 (Homo sapiens, UniProt P11712); assay: Cytochrome P450 inhibition assay, CYP2C9; assay type: in vitro ADME
CYP2C9, sequence (P11712 whole entry): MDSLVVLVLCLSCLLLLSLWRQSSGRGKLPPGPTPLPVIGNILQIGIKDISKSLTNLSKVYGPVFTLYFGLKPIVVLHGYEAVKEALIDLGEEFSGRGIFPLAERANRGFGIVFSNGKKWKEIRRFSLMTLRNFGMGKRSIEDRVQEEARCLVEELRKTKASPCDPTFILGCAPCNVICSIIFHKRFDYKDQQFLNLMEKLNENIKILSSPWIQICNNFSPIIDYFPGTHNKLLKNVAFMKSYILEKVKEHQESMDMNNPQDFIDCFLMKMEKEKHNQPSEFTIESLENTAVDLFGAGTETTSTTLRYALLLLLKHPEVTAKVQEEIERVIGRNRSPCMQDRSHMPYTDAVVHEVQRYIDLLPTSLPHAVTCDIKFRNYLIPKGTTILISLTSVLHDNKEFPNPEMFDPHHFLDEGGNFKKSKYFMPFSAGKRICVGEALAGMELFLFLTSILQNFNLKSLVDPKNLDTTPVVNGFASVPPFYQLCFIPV

CYP1A2 = target: T1, CYP1A2 (Homo sapiens, UniProt P05177); assay: Cytochrome P450 inhibition assay, CYP1A2; assay type: in vitro ADME
T1 sequence (P05177 1-516): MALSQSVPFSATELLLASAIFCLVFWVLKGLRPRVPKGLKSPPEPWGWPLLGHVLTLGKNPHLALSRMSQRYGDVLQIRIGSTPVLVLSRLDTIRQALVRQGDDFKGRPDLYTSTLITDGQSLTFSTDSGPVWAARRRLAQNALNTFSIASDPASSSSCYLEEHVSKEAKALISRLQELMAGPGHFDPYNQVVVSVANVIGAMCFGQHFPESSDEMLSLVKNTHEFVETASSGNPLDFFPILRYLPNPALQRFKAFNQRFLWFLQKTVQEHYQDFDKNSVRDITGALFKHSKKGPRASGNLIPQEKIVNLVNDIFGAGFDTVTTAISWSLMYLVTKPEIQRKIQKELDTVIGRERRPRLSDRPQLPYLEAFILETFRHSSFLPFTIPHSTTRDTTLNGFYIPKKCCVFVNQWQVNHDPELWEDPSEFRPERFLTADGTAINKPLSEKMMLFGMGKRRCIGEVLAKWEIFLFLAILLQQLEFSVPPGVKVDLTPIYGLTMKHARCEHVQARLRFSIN

HIV-1 mutant Y188L = assay: Anti-HIV-1 efficacy against mutant Y188L in MT-4 cells; assay type: cell-based; conditions: Human immunodeficiency virus 1, MT4, read-out: EC50 Y188L
Outline: as §1

hERG potassium channels = hERG potassium channels (Homo sapiens, UniProt Q12809); assay: hERG channel Qpatch assay in CHO-hERG cells; assay type: cell-based
hERG potassium channels, sequence (Q12809 whole entry): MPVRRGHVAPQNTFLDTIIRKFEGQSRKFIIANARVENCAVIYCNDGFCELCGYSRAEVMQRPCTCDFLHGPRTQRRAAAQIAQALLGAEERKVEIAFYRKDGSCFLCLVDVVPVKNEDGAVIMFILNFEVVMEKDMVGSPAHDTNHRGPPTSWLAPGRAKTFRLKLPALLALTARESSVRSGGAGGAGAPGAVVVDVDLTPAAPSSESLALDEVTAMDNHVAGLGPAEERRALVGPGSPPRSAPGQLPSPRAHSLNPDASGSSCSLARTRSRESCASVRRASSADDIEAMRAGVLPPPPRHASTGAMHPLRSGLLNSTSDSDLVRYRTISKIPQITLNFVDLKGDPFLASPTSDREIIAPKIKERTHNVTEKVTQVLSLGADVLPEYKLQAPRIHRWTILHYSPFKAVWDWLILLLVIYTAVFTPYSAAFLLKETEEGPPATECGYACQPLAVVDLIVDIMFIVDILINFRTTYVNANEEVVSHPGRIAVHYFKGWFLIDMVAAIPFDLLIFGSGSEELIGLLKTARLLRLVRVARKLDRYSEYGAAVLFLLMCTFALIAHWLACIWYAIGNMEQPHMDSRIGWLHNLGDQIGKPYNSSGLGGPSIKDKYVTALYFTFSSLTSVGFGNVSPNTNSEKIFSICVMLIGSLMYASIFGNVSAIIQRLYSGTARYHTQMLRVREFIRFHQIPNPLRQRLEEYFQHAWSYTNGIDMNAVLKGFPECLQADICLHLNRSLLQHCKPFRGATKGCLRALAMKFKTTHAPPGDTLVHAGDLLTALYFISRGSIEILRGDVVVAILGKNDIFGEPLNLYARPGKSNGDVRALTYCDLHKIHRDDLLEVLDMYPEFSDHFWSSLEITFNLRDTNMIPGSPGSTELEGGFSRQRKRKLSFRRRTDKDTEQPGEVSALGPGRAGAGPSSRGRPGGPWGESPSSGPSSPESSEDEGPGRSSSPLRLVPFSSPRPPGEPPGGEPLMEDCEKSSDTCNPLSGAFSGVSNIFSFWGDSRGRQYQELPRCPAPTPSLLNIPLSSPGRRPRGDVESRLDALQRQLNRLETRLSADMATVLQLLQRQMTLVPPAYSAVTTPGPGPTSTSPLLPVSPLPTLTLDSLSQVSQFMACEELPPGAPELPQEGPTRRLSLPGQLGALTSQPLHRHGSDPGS

WT HIV-1 = assay: Anti-HIV-1 activity in MT-4 cells infected with HIV-1; assay type: cell-based
[4] = system: K103N, L100I, E138K, Y181C, and K103N + Y181C; assay: Anti-HIV-1 efficacy against mutant panel; assay type: cell-based; conditions: Human immunodeficiency virus 1, read-out: EC50 value range
Outline: as §1

CYP3A4 = CYP3A4 (Homo sapiens, UniProt P08684); assay: Cytochrome P450 inhibition assay, CYP3A4; assay type: in vitro ADME
CYP3A4, sequence (P08684 whole entry): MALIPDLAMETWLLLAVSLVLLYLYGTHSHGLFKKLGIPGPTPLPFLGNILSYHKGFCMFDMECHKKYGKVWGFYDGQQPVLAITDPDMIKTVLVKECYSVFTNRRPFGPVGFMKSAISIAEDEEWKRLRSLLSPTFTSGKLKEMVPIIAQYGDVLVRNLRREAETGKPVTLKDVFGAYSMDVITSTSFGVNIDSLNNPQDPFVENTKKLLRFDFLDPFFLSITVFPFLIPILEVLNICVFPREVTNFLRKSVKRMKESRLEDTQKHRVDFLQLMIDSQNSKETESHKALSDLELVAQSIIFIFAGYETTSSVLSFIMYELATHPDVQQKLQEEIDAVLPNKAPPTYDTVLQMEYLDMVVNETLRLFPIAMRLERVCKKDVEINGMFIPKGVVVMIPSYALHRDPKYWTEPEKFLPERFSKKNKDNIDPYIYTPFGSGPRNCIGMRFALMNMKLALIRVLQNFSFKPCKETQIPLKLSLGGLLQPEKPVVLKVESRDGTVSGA

Cn1c(Cn2ccc(C(F)(F)F)c(Oc3cccc4cnccc34)c2=O)n[nH]c1=O [7w]
EC50 (HIV-1 mutant E138K): 0.049 ± 0.013 µM
EC50 (HIV-1 mutant L100I): 0.038 ± 0.017 µM
solubility (Aqueous solubility; pH 2, aqueous buffer): 4470 µg/mL (≈ 10700 µM)
solubility (Aqueous solubility; pH 7, aqueous buffer): 38 µg/mL (≈ 91.1 µM)
solubility (Aqueous solubility; pH 7.4, aqueous buffer): 53 µg/mL (≈ 127 µM)
CC50 [1]: 274 ± 10.6 µM
EC50 (HIV-1 mutant K103N): 0.071 ± 0.019 µM
Pathological damage of six main organs (HE staining) (Acute toxicity assay; after 14 days): no obvious pathological damage
Behavior and weight (Acute toxicity assay; observed 14 days): normal behavior and weight
Mortality (Acute toxicity assay; observed 14 days): did not result in any fatalities
Cmax ([2]; iv, 1 mg/kg): 456 ± 51.1 ng/mL
Tmax ([2]; iv, 1 mg/kg): 4.98 min
half-life ([2]; iv, 1 mg/kg): 17.4 ± 12.6 min
AUC ([2]; iv, 1 mg/kg, AUC0‒t, 1.0 mg/kg (i.v.)): 229 ± 45.3 ng·h/mL
AUC ([2]; iv, 1 mg/kg, AUC0‒∞, 1.0 mg/kg (i.v.)): 230 ± 46 ng·h/mL
MRT ([2]; iv, 1 mg/kg, MRT0‒t, 1.0 mg/kg (i.v.)): 21.1 ± 2.5 min
MRT ([2]; iv, 1 mg/kg, MRT0‒∞, 1.0 mg/kg (i.v.)): 22 ± 28 min
Cmax ([2]; po, 5 mg/kg): 2888 ± 9.71 ng/mL
Tmax ([2]; po, 5 mg/kg): 25 ± 8.64 min
bioavailability ([2]; po, 5 mg/kg): 27.1 ± 0.0219%
half-life ([2]; po, 5 mg/kg): 107 ± 17.4 min
AUC ([2]; po, 5 mg/kg, AUC0‒t, 5.0 mg/kg (p.o.)): 304 ± 24.5 ng·h/mL
AUC ([2]; po, 5 mg/kg, AUC0‒∞, 5.0 mg/kg (p.o.)): 312 ± 25.3 ng·h/mL
MRT ([2]; po, 5 mg/kg, MRT0‒t, 5.0 mg/kg (p.o.)): 70.2 ± 9.18 min
MRT ([2]; po, 5 mg/kg, MRT0‒∞, 5.0 mg/kg (p.o.)): 85.2 ± 8.4 min
EC50 [3]: 0.14 ± 0.09 µM
IC50 (WT HIV-1 RT): 0.12 ± 0.007 µM
IC50 (CYP2C19): 26.8 µM
IC50 (CYP2D6): > 50 µM
EC50 (HIV-1 mutant Y181C): 0.05 ± 0.011 µM
IC50 (CYP2C9): 19.6 µM
IC50 (CYP1A2): > 50 µM
EC50 (HIV-1 mutant Y188L): 5.35 ± 2.15 µM
IC50 (hERG potassium channels): > 40 µM
EC50 (WT HIV-1; Human immunodeficiency virus 1, MT4): 0.022 ± 0.01 µM
SI (WT HIV-1; selectivity index, the ratio of CC50/EC50, WT HIV-1): 12,497.73
EC50 [4]: 0.035 to 0.14 µM
IC50 (CYP3A4): > 50 µM
